F508del corr = F508del CFTR correction, initial screen, CFBE line, single point | activity (quench increase), % at 7.58 µM | CFBE cells, YFP halide quenching; stimulated with forskolin plus potentiator P3; % fluorescence drop versus neutral controls | actives 0.36% (n = 350,000);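 active = mean added fluorescence quench of at least 8% versus neutral control, with both replicates also reaching 8%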;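 also: cells transiently co-express mutant CFTR-F508del with the halide-sensitive YFP; corrector assay measuring rescue of mutant channel to the surface after 24 h compound exposure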
HIV Env fusion = inhibitors of HIV-1 Env-driven cell-cell fusion, primary screen, HeLa-JRFL effector, CEM21 target cells, luciferase | AID 651610, 2012 | actives 1.1% (n = 360,000) | inhibition, % at 12.3 µM;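 active = mean replicate inhibition score of at least 50 and every replicate individually at or above 50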;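 also: 0% = plate neutral controls and 100% = maraviroc near 300 nM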
FGF22 binding-1 = binders of human FGF22 protein, primary screen, FGF22 synaptogenesis inhibitor project, biophysical, thermal shift, single point; Fibroblast growth factor 22 (Homo sapiens), Q9HCT0; recombinant FGF22 thermal shift, SYPRO orange fluorescence; percent of sucrose octasulfate shift, DMSO zero; activity (Tm shift, normalised), % at 9.99 µM; actives 1.5% (n = 340,000); AID 651658, 2012;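 active = mean Tm shift, scaled 0 neutral to 100 positive control, at about 1.3% or above, every replicate too, limit read from the data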
E-selectin induc = E-selectin induction in HUVECs, primary screen, imaging, HUVEC, immunofluorescence imaging, single point | activation, % at 7.58 µM | AID 686992, 2013 | normalized: neutral wells 0, TNF-alpha wells 100 | actives 0.37% (n = 260,000);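 active = mean E-selectin-positive cell signal at least 10% of the positive control, reached in at least 60% of replicates, without over 20% cell loss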
Target sequence (P16581 whole entry, looked up): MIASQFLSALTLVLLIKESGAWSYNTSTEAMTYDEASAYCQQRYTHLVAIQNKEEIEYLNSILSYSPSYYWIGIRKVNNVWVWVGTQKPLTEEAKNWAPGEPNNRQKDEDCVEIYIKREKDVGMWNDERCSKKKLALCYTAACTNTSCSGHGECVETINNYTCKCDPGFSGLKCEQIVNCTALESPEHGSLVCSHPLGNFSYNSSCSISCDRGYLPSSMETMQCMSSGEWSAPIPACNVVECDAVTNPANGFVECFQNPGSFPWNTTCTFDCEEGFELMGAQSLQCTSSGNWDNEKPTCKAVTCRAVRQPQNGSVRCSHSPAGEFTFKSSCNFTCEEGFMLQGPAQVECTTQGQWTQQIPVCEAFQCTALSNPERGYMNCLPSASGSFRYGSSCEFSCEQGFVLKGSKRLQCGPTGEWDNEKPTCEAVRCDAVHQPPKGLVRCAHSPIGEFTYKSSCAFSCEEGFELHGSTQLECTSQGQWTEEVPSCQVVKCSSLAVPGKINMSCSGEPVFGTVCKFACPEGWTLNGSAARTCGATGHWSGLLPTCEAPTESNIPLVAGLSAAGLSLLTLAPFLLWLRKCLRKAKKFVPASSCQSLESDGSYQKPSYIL
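Read-out basis: % PE-positive cells; Test system: HUVEC primary endothelial cells; Technique: immunofluorescence imaging; Dosing: single-point compound dose.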
S100A4 MyoIIA = inhibitors of S100A4-myosin IIA peptide binding, primary screen, biochemical, fluorescence polarization, TAMRA-MyoIIA peptide; Protein S100-A4 (Homo sapiens), P26447; inhibition, % at 10.7 µM; actives 0.14% (n = 360,000);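 active = mean inhibition of at least 70% across replicates, with every replicate also reaching that level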
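Material: human S100A4 monomer with TAMRA-labelled myosin IIA peptide; buffer or medium: HEPES pH 7.2 with CaCl2, KCl, NaCl, DTT, Triton; compound dosing: one concentration per compound; schedule: 5 min incubation before reading; benchmarks: neutral control DMSO, positive control TFP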
FGF22 binding-2 = binders of human FGF22 protein, dose response, FGF22 synaptogenesis inhibitor project, biophysical, thermal shift, cherry-pick retest. recombinant FGF22 thermal shift, SYPRO orange fluorescence. actives 2% (n = 1,000). thermal shift activity, °C (ΔTm) at 38 µM. shares compounds with FGF22 binding-1;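 active = fitted rise in melting shift crosses a set limit at or below the top valid dose tested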
TSA no protein = compound-only thermal shift signal without protein, dose response, artefact control for FGF22 binder project, biochemical, cherry-picked samples, RT-PCR instrument; shares compounds with FGF22 binding-1; compound-only SYPRO orange thermal shift counter-screen, no protein; AC50, µM (series often up to 38 µM); actives 2% (n = 1,000);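 active = rising signal whose fitted curve reaches the 0.54 level within the top valid dose, showing a melting point, actives reach about 13 µM in these data; inactive = the rest, including activity in the opposite direction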; also: value is where the raw curve crosses a fixed level and not half-maximal
* hit, by the source's call; i = inactive; / = not tested or not shown; [ ] = dose if it differs, or a comment. Only some compounds are listed: those with a hit (about 2.7% of all), similar ones and a draw of the others.

SMILES	F508del corr	HIV Env fusion	FGF22 binding-1	E-selectin induc	S100A4 MyoIIA	FGF22 binding-2	TSA no protein
COc1ccc(N(C)S(=O)(=O)c2cccc(C(=O)Nc3ccc(N4CCOCC4)cc3)c2)cc1	2	21	2.3*	-1	-3	0.12	i
CC(=O)NC(Cc1c[nH]c2ccccc12)C(=O)NCCc1ccccn1 (stereo not given)	1	12	1.6*	46*	-12	0.2	i
Cc1ccc(S(=O)(=O)N2C[C@]3(O)C[C@@H]4C(=O)N(c5ccccc5)C(=O)[C@@H]4C[C@]3(OC(=O)NCC3CCCCC3)C2)cc1	2	-55	3.2*	/	3	0.05	i
CC1C(=O)Nc2ccc(S(=O)(=O)NCCc3ccc(Cl)cc3)cc2NC1=O (stereo not given)	2	-1	1.6*	/	1	-0.37	i
CCN1C(=O)c2cccc3c(S(=O)(=O)Nc4ccc(O)c(C(=O)O)c4)ccc1c23	2	-5	8.4*	-1	-2	0.045	i
Cc1cnccc1CN(C)Cc1cn(C)nc1-c1cccc(Cl)c1	0	12	0	0	1	/	/
Cc1ccc(N(CCC#N)C(=O)COC(=O)c2cc(C)no2)cc1	2	-3	2.8*	-1	-7	0.076	i
O=S(=O)(Nc1cc(Cl)ccc1-n1cncn1)c1ccc(F)cc1	2	/	1.5*	1	-3	-0.013	i
CC(=O)Nc1cccc(NC(=O)Nc2ccc(C)c(Cl)c2)c1	0	-19	43	/	2	/	/
C/C=C/c1ccc([C@H]2[C@@H](CO)N(C(C)=O)C23CN(C(=O)c2ccc(F)cc2)C3)cc1	-1	/	1.4*	1	-11	-0.22	i
C[C@H](CO)N1C[C@H](C)[C@H](CN(C)C(=O)NC2CCCC2)Oc2ncc(C3=CCCCC3)cc2C1=O	-3	1[16.7 µM]	0	0	-19	/	/
CO[C@H]1CC[C@H]2CCN(C)C(=O)[C@@H](C)[C@H](OC)CN(C)C(=O)c3cc(C#N)ccc3OC[C@@H]1O2	-3	9[16.7 µM]	0	0	-9	/	/
CN1CCN(C(=O)C[C@H]2CC[C@H]3[C@@H](COC[C@@H](O)CN3C(=O)Nc3ccc(Cl)cc3)O2)CC1	3	/	0	0	9	/	/
CCC(CC)CN1CCC(CN2C(=O)C(=O)NC[C@@H]2CC(C)C)CC1	-1	/	1.9*	0	-2	/	i
O=C(N[C@@H]1CC[C@H](CC(=O)N2CCCCC2)O[C@H]1CO)c1ccc2c(c1)OCO2	4	16[16.7 µM]	0	0	-42	/	/
N#CCC(=O)Nc1ccc(C(=O)NCCc2c[nH]c3ccccc23)cc1	-1	-2	1.4*	0	-2	0.013	i
CCn1c2ccccc2c2cc(/C=N/NC(=O)c3ccncc3)ccc21	-4	-231	1.5*	/	-4	0.13	i
CN(C)S(=O)(=O)c1ccc(Cl)c(C(=O)NCC2CCCCC2)c1	-1	3	0	/	-10	/	/
CCCN(C)C[C@H]1OCCCC[C@H](C)Oc2ccc(NS(=O)(=O)c3ccc(F)cc3)cc2C(=O)N([C@@H](C)CO)C[C@H]1C	0	-24[16.7 µM]	0	0	0	/	/
CCNc1c(NS(=O)(=O)c2ccc(Br)s2)c(=O)oc2ccccc12	-2	13	1.8*	/	1	0.043	i
C[C@H](CO)N1C[C@H](C)[C@@H](CN(C)C(=O)Nc2ccc(C(F)(F)F)cc2)OCCCC[C@H](C)Oc2ccc(NS(=O)(=O)c3ccccc3)cc2C1=O	-1	19[16.7 µM]	0	0	-8	/	/
O=[N+]([O-])c1cc(CS(=O)(=O)Oc2ccc(Cl)cc2)c(O)c([N+](=O)[O-])c1	0	13	1.4*	2	-1	0.11	i
Nc1nnc(CC(=O)N/N=C/c2cc([N+](=O)[O-])cc(Br)c2O)s1	-3	2	1.8*	/	3	/	i
COc1ccc(NC(=O)N(C)C[C@@H]2Oc3ccc(NS(=O)(=O)c4c(C)noc4C)cc3CC(=O)N([C@H](C)CO)C[C@H]2C)cc1	2	5[16.7 µM]	0	/	18	/	/
CC(C)Nc1nc(Oc2ccc(=O)n(-c3ccccc3)n2)nc(N(C)C)n1	1	14	/	0	-2	/	/
SMILES	F508del corr	HIV Env fusion	FGF22 binding-1	E-selectin induc	S100A4 MyoIIA	FGF22 binding-2	TSA no protein
C[C@@H](NC(=O)[C@@H]1[C@@H](CO)[C@@H]2Cn3c(ccc(-c4cccnc4)c3=O)[C@@H]2N1C)c1ccccc1	0	/	0	0	-16	/	/
CN(C(=O)Cn1nnc2ccccc2c1=O)C1CCCCC1	0	-9	1.8*	0	2	0.092	i
CO/N=C/C(NC(=O)c1ccc(C(F)(F)F)cc1)C(=O)OC (stereo not given)	1	-2	0	9	0	/	/
CCOCCCNS(=O)(=O)c1ccc(NC(=O)c2ccccc2)cc1	-2	/	1.8*	/	-3	0.028	i
C[C@H]1CCCCO[C@H](CN(C)Cc2ccncc2)[C@@H](C)CN([C@@H](C)CO)C(=O)c2cc(NC(=O)c3ccncc3)ccc2O1	-1	-2[16.7 µM]	1.2*	0	-3	0.044	i
COc1ccc(CCNC(=O)C(=O)c2c(C)[nH]c3ccccc23)cc1	0	1	0	/	3	/	/
O=C(N/N=C\c1ccncc1)c1ccccc1O	-2	-27	/	/	-7	/	/
CC(=O)N(C)C[C@@H]1Oc2ncc(C#CC(C)(C)O)cc2C(=O)N([C@@H](C)CO)C[C@H]1C	-1	2[16.7 µM]	1.6*	0	-2	-0.045	i
O=C(O)CCN(Cc1ccccc1)S(=O)(=O)c1ccccc1Cl	5	3	2.9*	1	-1	-0.16	i
CO[C@@H](CN(C)S(=O)(=O)c1cccc(Cl)c1)[C@@H](C)CN([C@@H](C)CO)S(=O)(=O)c1cccc(Cl)c1	1	/	1.5*	0	7	0.26	i
c1nc(NCCN2CCOCC2)c2c3c(sc2n1)CCCCC3	/	-3	/	/	/	/	/
CC(C)NC(=O)N(C)C[C@@H]1Oc2ccc(NC(=O)Cc3cn(C)c4ccccc34)cc2C(=O)N([C@@H](C)CO)C[C@@H]1C	2	/	0	5	-33	/	/

Screening results deposited in PubChem BioAssay by Broad Institute.
